Reference: PMC11377854 (Nature methods, 2024)
Like-named read-outs stand apart in the source and are kept apart here.

Key:
[1] = test system: 5-HT release in mouse dorsal cortex; experiment: Mesoscopic imaging of optogenetically evoked cortical 5-HT release; format: in vivo, mice; settings: fluoxetine 20 mg/kg i.p., GBR 12909 10 mg/kg i.p.
Summary of the method: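 In Sert-Cre mice, 300 nl AAV9-EF1a-DIO-ChrimsonR was injected into the DRN (AP −6.1, ML 0, depth 3 mm, 32° AP angle), with an optical fiber 0.2 mm above the site. Mice recovered ≥7 d and were habituated head-fixed over >3 d.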

GPCR-mediated Gs pathway = experiment: Luciferase complementation assay; format: cell-based; settings: HEK293T cells, 5-HT 0.01 nM to 1 mM
β-arrestin pathway = experiment: Tango assay; format: cell-based; settings: HTLA cells, 5-HT 0.01 nM to 100 μM
g5-HT3.0 [2] = experiment: Pharmacological specificity of g5-HT3.0 in HEK293T cells; format: cell-based; settings: compounds 10 μM except RS 100 μM
r5-HT1.0 [3] = experiment: Pharmacological specificity of r5-HT1.0 in HEK293T cells; format: cell-based; settings: compounds 10 μM except RS 100 μM
r5-HT1.0 [4] = experiment: Dose-response of sensor fluorescence change; format: cell-based, cultured rat cortical neurons; settings: read-out: EC50 values
g5-HT2h = settings: read-out: EC50 values
g5-HT3.0 [5] = experiment: Dose-response of sensor fluorescence change; format: cell-based, HEK293T cells; settings: n = 3
g5-HT2m = settings: read-out: EC50 values
r5-HT1.0 [6] = experiment: Dose-response of sensor fluorescence change; format: cell-based, HEK293T cells; settings: n = 3
g5-HT3.0 [7] = experiment: Dose-response of sensor fluorescence change; format: cell-based, cultured rat cortical neurons; settings: read-out: EC50 values

CNCCC(Oc1ccc(C(F)(F)F)cc1)c1ccccc1 (stereo not drawn) [fluoxetine]
baseline 5-HT levels (g5-HT3.0 signal) [1]: gradual increase

wild-type 5-HTR4: wild-type 5-HTR4 receptor
downstream coupling, Gs pathway (GPCR-mediated Gs pathway): high basal activity and robust, dose-dependent coupling
downstream coupling, β-arrestin pathway (β-arrestin pathway): high basal activity and robust, dose-dependent coupling

Fc1ccc(C(OCCN2CCN(CCCc3ccccc3)CC2)c2ccc(F)cc2)cc1 [GBR 12909]
baseline 5-HT levels (g5-HT3.0 signal) [1]: no effect

COc1cc(N)c(Cl)cc1C(=O)OCCCN1CCCCC1 [RS 23597-190]
block of 5-HT induced response of g5-HT3.0 (g5-HT3.0 [2]): blocked
block of 5-HT induced response of r5-HT1.0 (r5-HT1.0 [3]): blocked

NCCc1c[nH]c2ccc(O)cc12 [5-HT, serotonin (5-hydroxytryptamine)]
EC50 (r5-HT1.0 [4]): 600 nM
EC50 (g5-HT2h): 70 nM
EC50 (g5-HT3.0 [5]): ~150 nM
EC50 (g5-HT2m): 2400 nM
EC50 (r5-HT1.0 [6]): ~790 nM
EC50 (g5-HT3.0 [7]): 80 nM
